# Reference: ChEMBL document CHEMBL3414565, “Discovery of novel AHLs as potent antiproliferative agents” (Eur J Med Chem, 2015)
# Experiments:
# MCF7 [1] = assay: Induction of apoptosis in human MCF7 cells assessed as viable cells at 8 uM after 12 hrs by annexin V-FITC/propidium iodide staining-based flow cytometry (reference value: 85.4%); format: functional; settings: MCF7, 12 h, read-out: Activity
# In short: (§1)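 MCF-7 cells were plated at 5.0 × 10^6 cells/mL and held 12 or 24 h at 37 °C. Exponentially growing cells then received complete medium (blank) or compound at 0, 2, 4 or 8 for 12 or 24 h. Harvested cells were stained with Annexin V-FITC/PI and analysed by flow cytometry. Quadrants were scored as live, early apoptotic (annexin+/PI−), late apoptotic (double positive) and damaged (PI+ only).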
# MCF7 [2] = assay: Induction of apoptosis in human MCF7 cells assessed as late apoptotic cells at 2 uM after 24 hrs by annexin V-FITC/propidium iodide staining-based flow cytometry (reference value: 2.1%); format: functional; in short: as §1
# MCF7 [3] = assay: Induction of apoptosis in human MCF7 cells assessed as necrotic cells at 2 uM after 24 hrs by annexin V-FITC/propidium iodide staining-based flow cytometry (reference value: 6.2%); format: functional; in short: as §1
# MCF7 [4] = assay: Induction of apoptosis in human MCF7 cells assessed as viable cells at 2 uM after 24 hrs by annexin V-FITC/propidium iodide staining-based flow cytometry (reference value: 87.1%); format: functional; settings: MCF7, 24 h, read-out: Activity; in short: as §1
# MCF7 [5] = assay: Cell cycle arrest in human MCF7 cells assessed as accumulation at G1/G0 phase at 4 uM after 12 hrs by propidium iodide staining-based flow cytometry (reference value: 60.51%); format: functional
# MCF7 [6] = assay: Cell cycle arrest in human MCF7 cells assessed as accumulation at S phase at 4 uM after 12 hrs by propidium iodide staining-based flow cytometry (reference value: 26.65%); format: functional
# MCF7 [7] = assay: Cell cycle arrest in human MCF7 cells assessed as accumulation at G2/M phase at 4 uM after 12 hrs by propidium iodide staining-based flow cytometry (reference value: 16.53%); format: functional
# MCF7 [8] = assay: Cell cycle arrest in human MCF7 cells assessed as accumulation at S phase at 8 uM after 12 hrs by propidium iodide staining-based flow cytometry (reference value: 26.65%); format: functional
# MCF7 [9] = assay: Cell cycle arrest in human MCF7 cells assessed as accumulation at G1/G0 phase at 2 uM after 24 hrs by propidium iodide staining-based flow cytometry (reference value: 46.77%); format: functional
# MCF7 [10] = assay: Cell cycle arrest in human MCF7 cells assessed as accumulation at S phase at 2 uM after 24 hrs by propidium iodide staining-based flow cytometry (reference value: 40.08%); format: functional
# MCF7 [11] = assay: Cell cycle arrest in human MCF7 cells assessed as accumulation at G2/M phase at 2 uM after 24 hrs by propidium iodide staining-based flow cytometry (reference value: 16.27%); format: functional
# MCF7 [12] = assay: Cell cycle arrest in human MCF7 cells assessed as accumulation at G2/M phase at 4 uM after 24 hrs by propidium iodide staining-based flow cytometry (reference value: 16.27%); format: functional
# MCF7 [13] = assay: Cell cycle arrest in human MCF7 cells assessed as accumulation at G1/G0 phase at 8 uM after 24 hrs by propidium iodide staining-based flow cytometry (reference value: 46.77%); format: functional
# MCF7 [14] = assay: Cell cycle arrest in human MCF7 cells assessed as accumulation at G2/M phase at 2 to 8 uM by propidium iodide staining-based flow cytometry; format: functional; settings: TDE = time-dependent effect
# MCF7 [15] = assay: Cytotoxicity against human MCF7 cells after 72 hrs by MTT assay; format: functional, cell-based; settings: MCF7, 72 h
# In short: (§2)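 Cells were grown in RPMI1640 and seeded at 5 × 10^3 cells/well, then left 24 h at 37 °C. Medium was replaced with fresh medium holding a range of compound concentrations, from 10 mM DMSO stocks with final DMSO at most 0.1%. Exposure lasted 72 h. MTT (5 mg/mL) was added for 4 h at 37 °C, formazan was dissolved in DMSO and A570 was read. IC50 came from dose-response curves as mean ± SD of three independent experiments.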
# SMMC-7721 = assay: Cytotoxicity against human SMMC7721 cells after 72 hrs by MTT assay; format: functional, cell-based; settings: SMMC-7721, 72 h; in short: as §2
# MCF7 [16] = assay: Induction of apoptosis in human MCF7 cells assessed as early apoptotic cells at 2 uM after 12 hrs by annexin V-FITC/propidium iodide staining-based flow cytometry (reference value: 7.2%); format: functional; in short: as §1
# MCF7 [17] = assay: Induction of apoptosis in human MCF7 cells assessed as late apoptotic cells at 2 uM after 12 hrs by annexin V-FITC/propidium iodide staining-based flow cytometry (reference value: 2.7%); format: functional; in short: as §1
# MCF7 [18] = assay: Induction of apoptosis in human MCF7 cells assessed as late apoptotic cells at 4 uM after 12 hrs by annexin V-FITC/propidium iodide staining-based flow cytometry (reference value: 2.7%); format: functional; in short: as §1
structure (smiles),measurement,setting,value
O=C(CSC(=S)N[C@H]1CCOC1=O)Nc1ccc(C(=O)/C=C/c2ccccc2Cl)cc1,viability at 8 µM,MCF7 [1],75.9%
same,Activity,MCF7 [2],2.1%
same,Activity,MCF7 [3],5.7%
same,viability at 2 µM,MCF7 [4],75.8%
same,Activity,MCF7 [5],58.39%
same,Activity,MCF7 [6],24.4%
same,Activity,MCF7 [7],20.51%
same,Activity,MCF7 [8],25.84%
same,Activity,MCF7 [9],40.44%
same,Activity,MCF7 [10],32.7%
same,Activity,MCF7 [11],26.69%
same,Activity,MCF7 [12],47.37%
same,Activity,MCF7 [13],14.45%
same,Activity,MCF7 [14],tde
same,IC50,MCF7 [15],5.57 µM
same,IC50,SMMC-7721,20.4 µM
same,Activity,MCF7 [16],11.4%
same,Activity,MCF7 [17],1.7%
same,Activity,MCF7 [18],1.7%
